In brackets after ≈: the same amount, converted by molar mass. Square brackets hold non-standard residues; d marks the D form. Peptide text beside a SMILES is read from it. Gly(N-CH2-oxan-4-yl) = O=C(O)CNCC1CCOCC1; NCyclohexylmethylGly = O=C(O)CNCC1CCCCC1; NMeL = CN[C@@H](CC(C)C)C(=O)O; NMeA = CN[CH](C)C(=O)O; NEtG = CCNCC(=O)O

The nature of data set [1]: MDCK permeability. The data set is classed as in vitro ADME. The settings on record: dog.
Data set [2] can be described thus: physchem. It counts as physicochemical.
The format of data set [3] is in vitro ADME. Particulars: serum.
Data set [4] can be described thus: oral bioavailability. It counts as in vivo. Particulars: mouse; for bioavailability: in vivo, po, Oral bioavailability, No inhib., no inhibitors, mean (two individual values). A digest of the protocol: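 Oral dosing in mice with no pretreatment by CYP or P-gp inhibitor. Oral bioavailability (F) reported as the mean of two independent experiments, with the individual values also given.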

The format of data set [5] is in vitro ADME. Particulars: microsomes.
Data set [6] has as its target P-gp (Homo sapiens, UniProt P08183). Briefly: P-gp efflux ratio. It counts as in vitro ADME. Particulars: not told.
The mark [7] stands for this setting: pH 6.8, aqueous solubility at pH 6.8.

P-gp, sequence (P08183 whole entry): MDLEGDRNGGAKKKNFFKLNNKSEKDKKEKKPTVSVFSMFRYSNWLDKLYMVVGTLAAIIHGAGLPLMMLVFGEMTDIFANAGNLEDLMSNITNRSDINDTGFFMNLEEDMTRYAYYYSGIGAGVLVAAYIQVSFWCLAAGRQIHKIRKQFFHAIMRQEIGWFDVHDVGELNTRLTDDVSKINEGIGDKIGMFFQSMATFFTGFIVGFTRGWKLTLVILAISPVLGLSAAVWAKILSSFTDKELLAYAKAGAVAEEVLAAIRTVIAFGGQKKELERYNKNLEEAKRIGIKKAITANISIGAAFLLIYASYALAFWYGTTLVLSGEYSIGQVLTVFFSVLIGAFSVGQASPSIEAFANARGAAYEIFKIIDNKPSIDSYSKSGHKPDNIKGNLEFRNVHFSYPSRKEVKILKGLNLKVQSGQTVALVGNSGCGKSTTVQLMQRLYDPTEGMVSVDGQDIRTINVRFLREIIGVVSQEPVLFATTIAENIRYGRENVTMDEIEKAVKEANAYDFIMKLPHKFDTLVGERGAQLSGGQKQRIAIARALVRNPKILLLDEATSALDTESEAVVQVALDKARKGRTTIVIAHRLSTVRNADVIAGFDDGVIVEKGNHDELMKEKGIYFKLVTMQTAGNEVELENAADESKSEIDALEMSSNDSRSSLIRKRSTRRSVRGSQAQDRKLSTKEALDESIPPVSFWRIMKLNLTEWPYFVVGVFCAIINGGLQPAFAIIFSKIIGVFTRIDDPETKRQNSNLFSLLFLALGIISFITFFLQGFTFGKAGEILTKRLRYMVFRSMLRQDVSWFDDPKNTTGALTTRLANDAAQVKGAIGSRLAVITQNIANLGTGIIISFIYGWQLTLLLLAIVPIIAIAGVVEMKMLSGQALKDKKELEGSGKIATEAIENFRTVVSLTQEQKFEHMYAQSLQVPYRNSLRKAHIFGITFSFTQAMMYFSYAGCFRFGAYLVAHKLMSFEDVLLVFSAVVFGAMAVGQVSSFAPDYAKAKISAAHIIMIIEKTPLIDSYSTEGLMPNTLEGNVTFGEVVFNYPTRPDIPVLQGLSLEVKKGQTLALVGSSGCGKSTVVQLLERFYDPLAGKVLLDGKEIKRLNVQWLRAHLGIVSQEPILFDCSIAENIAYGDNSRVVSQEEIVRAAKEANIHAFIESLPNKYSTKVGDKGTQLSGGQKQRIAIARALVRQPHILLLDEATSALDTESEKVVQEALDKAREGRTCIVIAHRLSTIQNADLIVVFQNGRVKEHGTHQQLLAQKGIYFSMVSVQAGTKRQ

The molecule `CCN1CC(=O)NC(CC(C)C)C(=O)N(C)C(C)C(=O)NC(CC(C)C)C(=O)N2CCCC2C(=O)N(CC2CCOCC2)CC(=O)NC(CC(C)C)C(=O)N(C)C(C)C(=O)NC(C)C(=O)N2CCCC2C1=O` (stereo not drawn) [A03] (cyclo([NEtG]L[NMeA]LP[Gly(N-CH2-oxan-4-yl)]L[NMeA]AP); configuration not given here) registered a Papp in data set [1] of 0.4 ×10⁻⁶ cm/s. Further, the concentration in solution in data set [2] (pH 1.2, aq. sol. pH 1.2) (solubility) came to 1800 µg/mL (≈ 1770 µM). In addition, in data set [2], the “aq. sol. pH 6.8” value is recorded as 1900 μg/mL. Moreover, the fraction unbound in data set [3] was 0.31. Moreover, the “oral BA (F)” value in data set [4] (3 mg/kg, no CYP or P-gp inhibition) is on record as 1%. The molecule further returned a bioavailability in data set [4] of 1%. Besides, in data set [5], the microsomal stability worked out at 64%. Moreover, the efflux ratio in data set [6] turned out to be 6.4.

Regarding `CCN1CC(=O)NC(CC(C)C)C(=O)N(C)C(C)C(=O)NC(CC(C)C)C(=O)N2CCCC2C(=O)N(CC2CCCCC2)CC(=O)NC(CC(C)C)C(=O)N(C)C(C)C(=O)NC(Cc2ccccc2)C(=O)N2CCCC2C1=O` (stereo not drawn) [A08] (cyclo([NEtG]L[NMeA]LP[NCyclohexylmethylGly]L[NMeA]FP); configuration not given here), in data set [1], the Papp stood at 24.7 ×10⁻⁶ cm/s. The solubility turned out to be 2.5 µg/mL (≈ 2.29 µM) in data set [2] (pH 1.2, aq. sol. pH 1.2); 6.8 µg/mL (≈ 6.24 µM) in data set [2] (pH 6.8, aq. sol. pH 6.8); 7 µg/mL (≈ 6.43 µM) in data set [2] (setting [7]). Besides, in data set [3], the fraction unbound is less than 0.002. Further, the bioavailability in data set [4] was found to be 5%. In data set [5], this molecule returned a microsomal stability of 33%. Besides, the efflux ratio in data set [6] is 8.5.

Turning to `CCN1CC(=O)N[C@@H](CC(C)C)C(=O)N(C)[C@@H](C)C(=O)N[C@@H](CC(C)C)C(=O)N2CCC[C@@H]2C(=O)N(CC2CCOCC2)CC(=O)N[C@@H](CC(C)C)C(=O)N(C)[C@@H](C)C(=O)N[C@@H](Cc2ccccc2)C(=O)N2CCC[C@@H]2C1=O` [A09] (cyclo([NEtG]L[NMeA]L[dP][Gly(N-CH2-oxan-4-yl)]L[NMeA]F[dP])), in data set [2] (pH 1.2, aq. sol. pH 1.2), the solubility came to 590 µg/mL (≈ 541 µM). Besides, the “aq. sol. pH 6.8” value in data set [2] worked out at 640 μg/mL. This molecule also showed a fraction unbound in data set [3] of 0.02. This molecule also gave a bioavailability in data set [4] of 2%. This molecule showed a microsomal stability in data set [5] of 67%. Further, the efflux ratio in data set [6] worked out at 46.9.

For `CCN1CC(=O)N[C@@H](CC(C)C)C(=O)N2CCC[C@@H]2C(=O)N(C)[C@@H](CC(C)C)C(=O)N[C@@H](C)C(=O)N(CC2CCCCC2)CC(=O)N[C@@H](Cc2ccccc2)C(=O)N2CCC[C@@H]2C(=O)N(C)[C@@H](CC(C)C)C(=O)N[C@@H](C)C1=O` [B08] (cyclo([NEtG]L[dP][NMeL]A[NCyclohexylmethylGly]F[dP][NMeL]A)), the “aq. sol. pH 1.2” value in data set [2] (pH 1.2) is 210 μg/mL. In data set [2], the “aq. sol. pH 6.8” value is on record as 210 μg/mL. In data set [2] (setting [7]), the concentration in solution (solubility) came to 210 µg/mL (≈ 193 µM). Also, the microsomal stability in data set [5] amounted to 53%.

`CCN1CC(=O)N[C@@H](CC(C)C)C(=O)N2CCC[C@@H]2C(=O)N(C)[C@@H](CC(C)C)C(=O)N[C@@H](C)C(=O)N(CC2CCOCC2)CC(=O)N[C@@H](Cc2ccccc2)C(=O)N2CCC[C@@H]2C(=O)N(C)[C@@H](CC(C)C)C(=O)N[C@@H](C)C1=O` [B09] (cyclo(A[NEtG]L[dP][NMeL]A[Gly(N-CH2-oxan-4-yl)]F[dP][NMeL])) came in with a solubility in data set [2] (pH 1.2, aq. sol. pH 1.2) of 2100 µg/mL (≈ 1920 µM). In addition, in data set [2], the “aq. sol. pH 6.8” value is on record as 2200 μg/mL. Also, the bioavailability in data set [4] was found to be 1%. In data set [5], this molecule showed a microsomal stability of 90%.

A word on the Papp: it is a coefficient for how fast a substance crosses the barrier. Read a high Papp as ready permeation. What is called solubility is the dissolved amount per volume that the medium holds. A lower solubility goes with little dissolved substance. As a reminder, the fraction unbound is free concentration divided by total concentration. Lower therefore signals little free substance. What is called bioavailability is the share of a dose that reaches the circulation, judged against a reference dose that is usually intravenous. Read a high bioavailability as much systemic uptake. Usually efflux ratio stands for the permeability from basolateral to apical divided by that in the opposite direction, in the common usage.

(Values after publication PMC7719619 (Angewandte Chemie (International ed. in English), 2020).)
